# Experimental data taken from paper PMC7357173 (Toxicological Sciences, 2020).
# Where a name gives a salt, the structure may show the parent alone.
# Tests used:
# Assay type in all cases: cell-based, human
# IL-8 = IL-8 secretion, ELISA of HepG2 supernatants; settings: HepG2, 24 h
# In short: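 HepG2 grown and exposed as for the other assays: 8 concentrations from DMSO stocks, 0.5% DMSO final, 37°C, 5% CO2, triplicate wells, one run. 50 µl of supernatant collected after the incubation and assayed for IL-8 by ELISA kit. Values divided by the plate median control, log2-transformed and fitted by Bayesian concentration–response modelling to give PoD.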
# HepG2 cells [1] = experiment: Cellular ATP
# In short: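 HepG2 in supplemented MEM (10% FBS), kept below 85% confluence and ≤8 passages. Treated with 8-point dilutions from DMSO stocks (0.5% DMSO final) at 37°C, 5% CO2. Cellular ATP read by CellTiterGlo luminescence, normalized to vehicle wells as fold change. Run once, triplicate wells per concentration. PoD taken from Bayesian concentration–response fits.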
# HepG2 cells [2] = experiment: Cellular stress panel as a whole; settings: for bioactivity group: HepG2 cellular stress panel
# In short: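 HepG2 exposed 1, 6 or 24 h to 8 nominal concentrations (0.5% DMSO), one run, 3 technical replicates each. Per-plate raw values divided by the median control and log2-transformed; concentrations log10-transformed. Bayesian fit with a Student's t (5 df) replicate model and well-position scale term. PoD found by linear interpolation; CDS is the fraction of 10 000 samples yielding a PoD.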
# HepG2 cells [3] = experiment: Glutathione content
# HepG2 cells [4] = experiment: Phospholipidosis; settings: HepG2, 24 h
# In short: (§1)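 High-content imaging of HepG2 seeded at 10 000 (24 h) or 12 500 (6, 1 h) cells/well and adhered overnight. Triplicate wells at 8 concentrations, 0.5% DMSO. Mito-mass stained with a mitochondria-specific fluorescent dye; PLD detected by a dye conjugating to phospholipids. Cells fixed in 4% formaldehyde with Hoechst 33342 where required. Eight fields imaged per well (10×); intensity compared against vehicle wells.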
# HepG2 cells [5] = experiment: Mitochondrial mass; settings: HepG2, 1, 6 and 24 h; subcytotoxic PoD
# In short: as §1
# HepG2 cells [6] = experiment: Oxygen consumption rate
# In short: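 HepG2 seeded at 16 000 cells/well, attached overnight, then treated 1, 6 or 24 h; the final 60 min was in unbuffered DMEM (10 mM glucose, 30 mM NaCl, 1 mM pyruvate, 2 mM L-alanyl-glutamine, pH 7.4, 37°C). Four baseline and six post-compound reads (3-min mix, 4-min read). Then oligomycin 1 μM, FCCP 0.5 μM and rotenone/antimycin A 1 μM each. Values baseline-normalized and corrected for nonmitochondrial OCR.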
# HepG2 cells [7] = experiment: Mitochondrial ROS; settings: HepG2, all timepoints, highest concentration
compound,measurement,setting,value
O=c1ccc2ccccc2o1 [Coumarin],change in IL-8,IL-8,decrease
same,change in cellular ATP (lowest PoD),"HepG2 cells [1]; HepG2, 6 and 24 h",decrease
same,all PoDs of the panel,"HepG2 cells [2]; HepG2, around the top concentration tested",~1000 µM
same,bioactivity group,HepG2 cells [2],1
same,change in glutathione,"HepG2 cells [3]; HepG2, 24 h",increase
same,change in phospholipidosis,HepG2 cells [4],decrease
"O=C(O)Cc1ccccc1Nc1c(Cl)cccc1Cl [Diclofenac, Diclofenac sodium salt]",estimated plasma Cmax compared with minimum PoD,HepG2 cells [2]; total Cmax of Table 2 vs nominal in vitro PoD,approximately one order of magnitude below the lowest PoD
"COc1cccc2c1C(=O)c1c(O)c3c(c(O)c1C2=O)C[C@@](O)(C(=O)CO)C[C@@H]3O[C@H]1C[C@H](N)[C@H](O)[C@H](C)O1 [Doxorubicin, Doxorubicin hydrochloride]",change in cellular ATP,"HepG2 cells [1]; HepG2, 6 h",increases
same,change in cellular ATP,"HepG2 cells [1]; HepG2, 24 h",loss
same,change in glutathione,"HepG2 cells [3]; HepG2, 1 h",Increases
same,change in glutathione,"HepG2 cells [3]; HepG2, 24 h",loss
same,change in mitochondrial mass,HepG2 cells [5],increases
"NC(=O)c1cccnc1 [Niacinamide, Nicotinamide]",change in IL-8,IL-8,small but appreciable decrease
"OCCOc1ccccc1 [Phenoxyethanol, 2-Phenoxyethanol]",concentration-responses among all 36 biomarkers,"HepG2 cells [2]; HepG2, up to 1000 µM",no concentration-responses could be detected
"CCc1ccc(CCOc2ccc(CC3SC(=O)NC3=O)cc2)nc1 (stereo not drawn) [Pioglitazone, Pioglitazone hydrochloride]",change in OCR and reserve capacity,"HepG2 cells [6]; HepG2, concentrations between 40 and 100 µM",increase
same,change in OCR and reserve capacity,"HepG2 cells [6]; HepG2, concentrations up to 10 µM",decrease
"C[S+]([O-])CCCCN=C=S [Sulforaphane, L-Sulforaphane]",bioactivity group,HepG2 cells [2],3
Oc1cc(Cl)ccc1Oc1ccc(Cl)cc1Cl [Triclosan],change in cellular ATP,"HepG2 cells [1]; HepG2, 6 h",increase
same,change in cellular ATP,"HepG2 cells [1]; HepG2, 24 h",reduction
same,increase in mitochondrial superoxide (MitoROS),HepG2 cells [7],2- to 4 fold
Cc1c(C)c2c(c(C)c1O)CCC(C)(COc1ccc(CC3SC(=O)NC3=O)cc1)O2 (stereo not drawn) [Troglitazone],effect on OCR,"HepG2 cells [6]; HepG2, two highest concentrations (40 and 100 µM)",reduced the OCR near to zero
